Laboratory results taken from ChEMBL document CHEMBL1137451, “Synthesis and evaluation of antifungal properties of a series of the novel 2-amino-5-oxo-4-phenyl-5,6,7,8-tetrahydroquinoline-3-carbonitrile and its analogues” (Bioorg Med Chem, 2007).
Calls of active or inactive are those of the source. The rule behind the calls is not given here.

Legend:
[1] = tested on: Candida albicans; assay: Antifungal activity against Candida albicans 1 at 60 ug/disc after 24 hrs by disc diffusion method; format: functional; conditions: for zone of inhibition at 60 µg/disc: read-out: IZ
Procedure, shortened: (§1)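 Yeast suspensions (C. albicans strains 1, 2) and mycelial suspensions (F. oxysporum strains 1, 2; Mucor sp.) spread on YPG (0.3% yeast extract, 0.5% peptone, 1% glucose) or PDA agar. Compound applied on filter-paper discs at the stated amount; 28 °C, 24 h. Read-out is inhibition zone diameter. Controls: 50% v/v DMSO vehicle, cycloheximide, amphotericin B.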

[2] = tested on: Candida albicans; assay: Antifungal activity against Candida albicans 1 at 40 ug/disc after 24 hrs by disc diffusion method; format: functional; conditions: for zone of inhibition at 40 µg/disc: read-out: IZ; procedure, shortened: as §1
[3] = tested on: Candida albicans; assay: Antifungal activity against Candida albicans 1 at 100 ug/disc after 24 hrs by disc diffusion method; format: functional; conditions: read-out: IZ; procedure, shortened: as §1
[4] = tested on: Candida albicans; assay: Antifungal activity against Candida albicans 2 at 40 ug/disc after 24 hrs by disc diffusion method; format: functional; conditions: for zone of inhibition at 40 µg/disc: read-out: IZ; procedure, shortened: as §1
[5] = tested on: Candida albicans; assay: Antifungal activity against Candida albicans 2 at 60 ug/disc after 24 hrs by disc diffusion method; format: functional; conditions: for zone of inhibition at 60 µg/disc: read-out: IZ; procedure, shortened: as §1
[6] = tested on: Candida albicans; assay: Antifungal activity against Candida albicans 2 at 100 ug/disc after 24 hrs by disc diffusion method; format: functional; conditions: read-out: IZ; procedure, shortened: as §1
[7] = tested on: Fusarium oxysporum; assay: Antifungal activity against Fusarium oxysporum 1 at 40 ug/disc after 24 hrs by disc diffusion method; format: functional; conditions: for zone of inhibition at 40 µg/disc: read-out: IZ; procedure, shortened: as §1
[8] = tested on: Fusarium oxysporum; assay: Antifungal activity against Fusarium oxysporum 1 at 60 ug/disc after 24 hrs by disc diffusion method; format: functional; conditions: for zone of inhibition at 60 µg/disc: read-out: IZ; procedure, shortened: as §1
[9] = tested on: Fusarium oxysporum; assay: Antifungal activity against Fusarium oxysporum 1 at 100 ug/disc after 24 hrs by disc diffusion method; format: functional; conditions: read-out: IZ; procedure, shortened: as §1
[10] = tested on: Fusarium oxysporum; assay: Antifungal activity against Fusarium oxysporum 2 at 40 ug/disc after 24 hrs by disc diffusion method; format: functional; conditions: for zone of inhibition at 40 µg/disc: read-out: IZ; procedure, shortened: as §1
[11] = tested on: Fusarium oxysporum; assay: Antifungal activity against Fusarium oxysporum 2 at 60 ug/disc after 24 hrs by disc diffusion method; format: functional; conditions: for zone of inhibition at 60 µg/disc: read-out: IZ; procedure, shortened: as §1
[12] = tested on: Fusarium oxysporum; assay: Antifungal activity against Fusarium oxysporum 2 at 100 ug/disc after 24 hrs by disc diffusion method; format: functional; conditions: read-out: IZ; procedure, shortened: as §1
[13] = tested on: Mucor; assay: Antifungal activity against Mucor at 40 ug/disc after 24 hrs by disc diffusion method; format: functional; procedure, shortened: as §1
[14] = tested on: Mucor; assay: Antifungal activity against Mucor at 60 ug/disc after 24 hrs by disc diffusion method; format: functional; procedure, shortened: as §1
[15] = tested on: Mucor; assay: Antifungal activity against Mucor at 100 ug/disc after 24 hrs by disc diffusion method; format: functional; procedure, shortened: as §1
[16] = tested on: Candida albicans; assay: Antifungal activity against Candida albicans 1 after 24 hrs by disc diffusion method; format: functional
Procedure, shortened: (§2)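 Disc diffusion on Candida albicans strains 1 and 2 (yeast suspension), Fusarium oxysporum strains 1 and 2 and Mucor sp. (mycelial suspension), spread on YPG or PDA agar. Compound at graded amounts per filter-paper disc, 28 °C for 24 h. MIC taken as the lowest amount giving a 2 mm inhibition zone. Controls: 50% v/v DMSO vehicle, cycloheximide, amphotericin B.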

[17] = tested on: Candida albicans; assay: Antifungal activity against Candida albicans 2 after 24 hrs by disc diffusion method; format: functional; procedure, shortened: as §2
[18] = tested on: Fusarium oxysporum; assay: Antifungal activity against Fusarium oxysporum 1 after 24 hrs by disc diffusion method; format: functional; procedure, shortened: as §2
[19] = tested on: Fusarium oxysporum; assay: Antifungal activity against Fusarium oxysporum 2 after 24 hrs by disc diffusion method; format: functional; procedure, shortened: as §2
[20] = tested on: Benjaminiella poitrasii; assay: Inhibition of Benjaminiella poitrasii chitin synthase at 4 ug/mL
Procedure, shortened: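 Chitin synthase from Benjaminiella poitrasii measured with and without compound at 4 µg/ml, using a non-radioactive chitin synthase assay. Nikkomycin Z used as reference.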

[21] = tested on: Benjaminiella poitrasii; assay: Inhibition of yeast hypha transition at 20 ug/mL after 4 hrs

| SMILES | zone of inhibition at 60 µg/disc [1] [mm] | Activity [2] | zone of inhibition at 100 µg/disc [3] [mm] | Activity [4] | zone of inhibition at 60 µg/disc [5] [mm] | zone of inhibition at 100 µg/disc [6] [mm] | Activity [7] | zone of inhibition at 60 µg/disc [8] [mm] | zone of inhibition at 100 µg/disc [9] [mm] | zone of inhibition at 60 µg/disc [11] [mm] | zone of inhibition at 100 µg/disc [12] [mm] | Activity [13] | Activity [14] | Activity [15] | MIC [16] [µg/disc] | MIC [17] [µg/disc] | MIC [18] [µg/disc] | MIC [19] [µg/disc] | inhibition [20] [%] | inhibition at 20 µg/mL [21] [%] | other results |
| --- | --- | --- | --- | --- | --- | --- | --- | --- | --- | --- | --- | --- | --- | --- | --- | --- | --- | --- | --- | --- | --- |
| CC(=O)Nc1nc2c(c(-c3ccc(C)cc3)c1C#N)C(=O)CCC2 | 3 | inactive | 7 | inactive | 3 | 7 | inactive | 3 | 5 | 3 | 5 | inactive | inactive | inactive | 60 | 60 | 60 | 60 | 66 | 90 | Activity [10]: inactive |
| C[C@@H]1C[C@@H]([C@H](O)CC2CC(=O)NC(=O)C2)C(=O)[C@@H](C)C1 [CYCLOHEXIMIDE] | 4 | – | 7 | – | 4 | 7 | – | 5 | 7 | 5 | 7 | inactive | inactive | inactive | 40 | 40 | 20 | 20 | – | – | zone of inhibition at 40 µg/disc [2]: 2 mm; zone of inhibition at 40 µg/disc [4]: 2 mm; zone of inhibition at 40 µg/disc [7]: 3 mm; zone of inhibition at 40 µg/disc [10]: 3 mm |
| COc1cc(-c2c(C#N)c(N)nc3c2C(=O)CCC3)cc(OC)c1OC | – | inactive | 7 | inactive | – | 7 | – | 2 | 4 | 2 | 4 | inactive | inactive | inactive | 100 | 100 | 20 | 20 | 81 | 95 | Activity [1]: inactive; Activity [5]: inactive; zone of inhibition at 40 µg/disc [7]: 2 mm; zone of inhibition at 40 µg/disc [10]: 2 mm |
| N#Cc1c(N)nc2c(c1-c1cccc(NC(=O)CCN3CCOCC3)c1)C(=O)CCC2 | 2 | – | 7 | – | 2 | 7 | – | 3 | 5 | 3 | 5 | inactive | inactive | inactive | 40 | 40 | 40 | 40 | 61 | 95 | zone of inhibition at 40 µg/disc [2]: 2 mm; zone of inhibition at 40 µg/disc [4]: 2 mm; zone of inhibition at 40 µg/disc [7]: 2 mm; zone of inhibition at 40 µg/disc [10]: 2 mm |
| N#Cc1c(N)nc2c(c1-c1cccc(NC(=O)Nc3cccc(-c4c(C#N)c(N)nc5c4C(=O)CCC5)c3)c1)C(=O)CCC2 | 3 | – | 7 | – | 3 | 7 | inactive | 2 | 6 | 2 | 6 | inactive | inactive | inactive | 40 | 40 | 60 | 60 | 91 | 95 | zone of inhibition at 40 µg/disc [2]: 3 mm; zone of inhibition at 40 µg/disc [4]: 3 mm; Activity [10]: inactive |
| N#Cc1c(N)nc2c(c1-c1ccccc1)C(=O)CCC2 | 2 | inactive | 6 | inactive | 2 | 6 | inactive | 3 | 6 | 3 | 6 | inactive | inactive | inactive | 60 | 60 | 60 | 60 | 66 | 90 | zone of inhibition at 40 µg/disc [10]: 3 mm |
| COc1ccc(-c2c(C#N)c(N)nc3c2C(=O)CCC3)cc1 | 3 | inactive | 4 | inactive | 3 | 4 | inactive | – | 6 | – | 6 | inactive | inactive | inactive | 60 | 60 | 100 | 100 | 81 | 95 | Activity [8]: inactive; zone of inhibition at 40 µg/disc [10]: 3 mm; Activity [11]: inactive |
| N#Cc1c(N)nc2c(c1-c1cccc(N3C(=O)C=CC3=O)c1)C(=O)CCC2 | 5 | – | 7 | – | 5 | 7 | – | 3 | 7 | 3 | 7 | inactive | inactive | inactive | 40 | 40 | 40 | 40 | 91 | 95 | zone of inhibition at 40 µg/disc [2]: 3 mm; zone of inhibition at 40 µg/disc [4]: 3 mm; zone of inhibition at 40 µg/disc [7]: 3 mm; zone of inhibition at 40 µg/disc [10]: 3 mm |
| N#Cc1c(N)nc2c(c1-c1ccc([N+](=O)[O-])cc1)C(=O)CCC2 | 3 | inactive | 5 | inactive | 3 | 5 | inactive | 2 | 3 | 2 | 3 | inactive | inactive | inactive | 60 | 60 | 60 | 60 | 61 | 95 | Activity [10]: inactive |
| COc1ccc(NC(=O)Nc2cccc(-c3c(C#N)c(N)nc4c3C(=O)CCC4)c2)cc1 | 3 | – | 6 | – | 3 | 6 | inactive | – | 2 | – | 2 | inactive | inactive | inactive | 40 | 40 | 100 | 100 | 71 | 95 | zone of inhibition at 40 µg/disc [2]: 2 mm; zone of inhibition at 40 µg/disc [4]: 2 mm; Activity [8]: inactive; Activity [10]: inactive; Activity [11]: inactive |
| Cc1ccc(-c2c(C(N)=O)c(N)nc3c2C(=O)CCC3)cc1 | 2 | inactive | 4 | inactive | 2 | 4 | inactive | – | 4 | 2 | 4 | inactive | inactive | inactive | 60 | 60 | 100 | 100 | 66 | 95 | Activity [8]: inactive; Activity [10]: inactive |
